From PubChem BioAssay AID623917 (The Scripps Research Institute Molecular Screening Center, 2012)
Activity calls are given as the source filed them.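 Rule for the calls: active = E. coli viability under 80% of the solvent control at every tested dose; inactive = viability of 80% or more at every tested dose.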

What follows are molecules tested on E. coli V66 viability, colony formation, Hfr cross (assay: E. coli V66 viability loss, concentration series, dose response, cytotoxicity control for AddAB inhibitor project, colony formation, Hfr recombination (AID 623917)). Settings: active compounds read low.
How it was run: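 system = E. coli V66 recipient cells | medium = LB broth during compound exposure | compound dosing = five doses, 0.03–100 µM | incubation = 1 h growth with compound, 1.5 h overall | signal = CFU counting on non-selective plates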
For `CCn1cc(C(=O)O)c(=O)c2cnc(N3CCN(C(=S)Nc4ccccc4C(F)(F)F)CC3)nc21`, the viability was 90% (inactive).
In the case of `O=C(Nc1ncccn1)c1ccc([N+](=O)[O-])o1`, the viability is reported as 100% (inactive).
With `C=CCn1c(Sc2ncc([N+](=O)[O-])s2)n[nH]c1=O` the viability was 90% (inactive).
`CCn1cc(C(=O)O)c(=O)c2cc(F)c(N3CCN(C(=S)Nc4cccc(C(F)(F)F)c4)CC3)cc21` gave a viability of 12%.
For `O=C(NCc1cccnc1)c1ccc([N+](=O)[O-])o1`, the viability was 100% (inactive).
In the case of `CCn1cc(C(=O)O)c(=O)c2cnc(N3CCN(C(=S)Nc4cccc(C(F)(F)F)c4)CC3)nc21`, the viability is reported as 100% (inactive).
With `CC1CCc2c(sc(NC(=O)c3ccc([N+](=O)[O-])o3)c2C#N)C1` (stereo not drawn) the viability was 90% (inactive).
In the case of `CCn1cc(C(=O)O)c(=O)c2cnc(N3CCNCC3)nc21`, the viability is reported as 90% (inactive).
